Results as given in paper PMC10613959 (Toxicological Sciences, 2023).
Where two headings read alike, the source gives them in different places.

Legend:
[1] = human plasma, topical sunscreen, ref Matta et al., 2020, cited from earlier work
Cross filtration = format: in vitro ADME; details: both, human, pooled human plasma
Summary of the method: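 Modified cross-ultrafiltration: 10 µM test compound in pooled mixed-gender human plasma, 60 min at 37°C, n = 3, then ultrafiltered beside blank plasma. Each retentate was mixed into the partner filtrate and the regenerated samples analysed by LC-MS/MS. Warfarin 10 µM was positive control. Stability was checked at 60 min against non-incubated control. Recovery-corrected mean PPB from filtrate; Fup = 100 − PPB.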

[2] = Metabolic stability in primary human hepatocytes in suspension; format: in vitro ADME; details: human, cryopreserved human hepatocytes in suspension (5 donor pool)
Summary of the method: (§1)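 Cryopreserved human hepatocytes (5-donor pool, 0.8 × 10^6 cells/ml) in Williams E medium (25 mM HEPES, 2 mM L-glutamine) were incubated with test compound at 0.1, 1 and 10 µM, 37°C, n = 3. Sampled at 0, 15, 60, 90, 180 and 240 min; solvent ≤0.5% DMSO or 1% ACN. Heat-inactivated hepatocytes were the negative control. Parent loss was measured by LC-MS. CLint = −k·V (k, slope of log concentration vs time; V, incubation volume/cell number).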

human hepatocytes = experiment: as above; format: in vitro ADME
Summary of the method: as §1

[3] = Blood partitioning assay for Rbp; format: in vitro ADME; details: both, human
Summary of the method: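 Fresh pooled mixed-gender human whole blood (lithium heparin) and reference plasma centrifuged from the same blood were each incubated with 5 µM test compound at 37°C, n = 3. Reactions were stopped at 0 and 60 min. Rbp was derived by LC-MS/MS from test compound concentration in control plasma versus whole-blood supernatant. Chlorthalidone 5 µM served as positive control.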

[4] = PBK population simulation of plasma concentrations; design: species or system human
Summary of the method: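 GastroPlus population simulations reproduced the clinical designs. Lotion or non-aerosol spray, 2 mg/cm2 over 75% body surface, once at 0 h on day 1 and 4 times daily at 2-h intervals on days 2–4 (mixed multiple-dose profile). Alternatively, a 4% formulation over 90% body surface, about 22 mg/kg bw, in 3 male and 3 female subjects. Simulated-mean/observed-mean ratios for Cmax and AUC0−t; 10th–90th percentiles generated.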

[5] = human skin, cited from earlier work
[6] = Skin absorption parameters; design: species or system human; details: Fitted
Summary of the method: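 A skin model in GastroPlus TCAT started from in silico predicted values for the vehicle, stratum corneum, epidermis and dermis. Its diffusivities and partition coefficients were fitted to skin penetration data: receptor-fluid time course where available, plus skin wash and layer distribution. Parameters were adjusted to minimise model–data difference and then used in the human dermal model. Vehicle/water partitioning is formulation-specific.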

[7] = Scaling of in vitro CLint to in vivo CLint and CLliver; design: species or system human; details: scaled from the mean in vitro CLint
Summary of the method: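 Mean in vitro hepatocyte CLint was scaled to in vivo CLint (l/h) using a scaling factor: million cells per gram of liver × grams of liver weight. In vivo CLint was then converted to hepatic clearance with two variations of the well-stirred liver model.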

[8] = target dose 300 µg/cm^2, ref SCCS, 2021

SMILES: CCCCC(CC)COC(=O)C(C#N)=C(c1ccccc1)c1ccccc1 (stereo not shown) [Octocrylene, octocrylene]
- Observed AUC0 − t, Geometric mean ([1]; Day 1): 20.0 ng·h/mL
- Observed AUC0 − t, Range ([1]; Day 1): 6.4 to 38.1 ng·h/mL
- Observed Cmax, Range ([1]; Day 1): 0.5 to 3.6 ng/mL
- Observed AUC0 − t, Geometric mean ([1]; Day 4): 94.7 ng·h/mL
- Observed AUC0 − t, Range ([1]; Day 4): 41.4 to 210.0 ng·h/mL
- Observed Cmax, Range ([1]; Day 4): 2.6 to 38.7 ng/mL
- fraction unbound at 60 min, 10 µM (Cross filtration): 0.0014
- hepatocyte CLint [2]: 16.9 µL/min/1e6 cells
- hepatocyte CLint at 0.1 µM [2]: 27.8 µL/min/1e6 cells
- hepatocyte CLint at 1 µM [2]: 15.2 µL/min/1e6 cells
- hepatocyte CLint at 10 µM [2]: 7.6 µL/min/1e6 cells
- depletion in suspension hepatocytes (human hepatocytes; human suspension hepatocytes, compared with Naloxone): medium to fast depletion
- blood plasma ratio at 60 min, 5 µM [3]: 0.73
- AUC0 − t Fold Difference (Simulated Mean/Observed Mean) ([4]; Day 1): 1.4
- Cmax Fold Difference (Simulated Mean/Observed Mean) ([4]; Day 1): 1.2
- AUC0 − t Fold Difference (Simulated Mean/Observed Mean) ([4]; Day 4): 1.4
- Cmax Fold Difference (Simulated Mean/Observed Mean) ([4]; Day 4): 0.6
- Dermal delivery (Epidermis + dermis + receptor fluid), 14C-octocrylene ([5]; 24 h, mean, ref SCCS (2021)): 0.15%
- Dermis, distribution of 14C-octocrylene ([5]; 24 h, mean, ref SCCS (2021)): 0.012%
- Epidermis, distribution of 14C-octocrylene ([5]; 24 h, mean, ref SCCS (2021)): 0.14%
- Receptor fluid, distribution of 14C-octocrylene ([5]; 24 h, mean, ref SCCS (2021)): 0.0001%
- Skin excess, distribution of 14C-octocrylene ([5]; 24 h, mean, ref SCCS (2021)): 97.96%
- Total recovery, 14C-octocrylene ([5]; 24 h, mean, ref SCCS (2021)): 98.8%
- Total strips (1–20), distribution of 14C-octocrylene ([5]; 24 h, mean, ref SCCS (2021)): 0.69%
- absorbed dose into receptor fluid [5, 8]: negligible
- dermal delivered fraction of the applied dose [5, 8]: less than 0.4%
- Dermis diffusivity [6]: 6.0E−08 cm^2/s
- Dermis/water partition coefficient [6]: 7.0E−01
- Epidermis diffusivity [6]: 2.0E−08 cm^2/s
- Epidermis/water partition coefficient [6]: 6.0E+02
- Stratum corneum diffusivity [6]: 2.0E−11 cm^2/s
- Stratum corneum/water partition coefficient [6]: 2.0E+03
- Vehicle diffusivity [6]: 6.2E−09 cm^2/s
- Vehicle/water partition coefficient ([6]; vehicle/formulation specific): 4.0E+05
- In vivo CLint scaled [7]: 121.7 l/h/kg liver

SMILES: C=CCN1CC[C@]23c4c5ccc(O)c4O[C@H]2C(=O)CC[C@@]3(O)[C@H]1C5 [Naloxone, reference compound]
- hepatocyte CLint [2]: 16.4 ± 1.6 µL/min/1e6 cells
- remaining after 240 min (human hepatocytes; positive control, human hepatocytes in suspension, 240 min): 4.8 ± 1.9%
